The conditions of series [1]: in humans; cited from earlier work.
A further series relates to Se.TRPMPZQ. Kind of series: Functional profiling. It counts as cell-based, Spirometra erinaceieuropaei.
The subject of a further series is Sm.TRPMPZQ[D1677E]. As to the kind of experiment: Functional profiling at Sm.TRPMPZQ[D1677E] mutant. As to conditions: construct lacks the cestode-specific S1 histidine. It counts as cell-based, Schistosoma mansoni. In short, it runs like this: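 Transiently transfected HEK293 cells (Lipofectamine-2000) replated after 24 h at 20,000 cells/well. 24 h later, loaded with Fluo-4 NW for 1 h at 37 °C in HBSS with 2.5 mM probenecid and 20 mM HEPES. FLIPR Ca2+ read at room temperature: 20 s baseline, then compound, then 250 s. Peak minus basal, normalized to (±)-PZQ at the same channel. Three-parameter fit, bottom fixed at 0%. EC50 mean ± SEM, n ≥ 3 transfections.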

Another series deals with Eg.TRPMPZQ (Echinococcus granulosus, UniProt W6UVV9). Kind of series: Ca2+ reporter assay in HEK293 cells, Eg.TRPMPZQ. It counts as cell-based. As to conditions: EC50 at Eg.TRPMPZQ / EC50 at Sm.TRPMPZQ. In general terms: A reporter such as luciferase makes a cellular process visible.
The conditions of series [2]: cited from earlier work.
For series [3] the following is noted: cited from earlier work. This is another data set of the same source.
Series [4] has as its system E. multilocularis protoscoleces. As to the kind of experiment: Cestode motility assay on protoscoleces. It counts as cell-based. As to conditions: Echinococcus multilocularis, read-out: EC50, motility of E. multilocularis protoscoleces.

Each structure is given as a SMILES string.

On to `O=C(C1CCCCC1)N1CC(=O)N2CCc3ccccc3C2C1` (stereo not shown) [PZQ, praziquantel], for which, in series [1], the half time was 2 to 3 h. Also, the “agonist character at Se.TRPMPZQ” value in the series with Se.TRPMPZQ is recorded as “partial agonist”. Moreover, the “activity at Sm.TRPMPZQ[D1677E] mutant” value in the series with Sm.TRPMPZQ[D1677E] is listed as “unable to be activated”.

Take `O=C(C1CCCCC1)N1CC(=O)N2CCc3ccccc3[C@H]2C1` [(S)-PZQ]: the “difference in potency between Eg.TRPMPZQ and Sm.TRPMPZQ” value at Eg.TRPMPZQ is on record as ~ 100 fold.

With `O=C(C1CCCCC1)N1CC(=O)N2CCCc3ccccc3C2C1` (stereo not shown) [epsiprantel], the “absorption from the gastrointestinal tract” value in series [2] is listed as “poorly absorbed”. The solubility entry in series [3] is “very insoluble”.

One may read the EC50 as the concentration at which the effect is half-maximal. In the case of `O=C(C1CCCCC1)N1CC(=O)N2CCc3ccccc3[C@@H]2C1` [(R)-PZQ], the “difference in potency between Eg.TRPMPZQ and Sm.TRPMPZQ” value at Eg.TRPMPZQ is reported as ~ 4 fold. Besides, the EC50 in series [4] amounted to 7.7 ± 1.3 nM; with Se.TRPMPZQ (read-out: EC50 at Se.TRPMPZQ, mean ± SEM) it was 1000 ± 300 nM. Also, in the series with Se.TRPMPZQ (relative to (R)-PZQ at Eg.TRPMPZQ), the “efficacy (Bmax) at Se.TRPMPZQ” value is reported as 17 ± 0.8 % of (R)-PZQ at Eg.TRPMPZQ.

The record behind these values is paper PMC12853403 (ACS infectious diseases, 2025).
